Rin1 Abl inh: inhibitors of human Rin1-Abl protein interaction | actives 0.4% (n = 360,000) | TR-FRET Rin1/Abl binding, biochemical | P00519+Q13671 | AID 588664 | inhibition, % at 7.35 µM; in the data active means inhibition above about 5%, passing the limit was not always enough
UCH37 DUB inh: inhibitors of human deubiquitinating enzyme UCH37; Q9Y5K5; purified proteasome/UCH37, Ub-AMC cleavage fluorescence; inhibition, % (concentration not given with the values); actives 0.33% (n = 330,000); AID 588478;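 active means mean inhibition over replicate wells above about 20%, limit read from the data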
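Signal – fluorescence, ex 355 nm, em 460 nm · System – Proteasome-bound UCH37 · Input – 0.15 nM proteasome as dispensed · Timing – 30 min preincubation with enzyme, 25 min cleavage at room temperature · Read-out basis – percent inhibition of cleavage signal versus uninhibited and no-proteasome wells · Medium – Tris-HCl pH 7.4 with ATP-MgCl2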
PKA-R1A activ: activates the PKA-R1A holoenzyme complex; actives 0.083% (n = 340,000); PKA-R1A dissociation, Cy5-IP20 fluorescence polarization; scaled: DMSO 0%, 113 µM cGMP 100%; P00514+P68181; AID 504707; activation, % at 11.4 µM;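 active means percent activation above the mean of all tested compounds plus 3 SD, cut at about 19% in these data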;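 further: higher means more PKAc released from R1A so a rise in polarization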
PKA-R2B act: activators of human PKA-R2B complex; P22694+P31323; PKA-R2B holoenzyme dissociation, Cy5-IP20 fluorescence polarization; R2B truncated from residue 108, S112A mutant; 0% DMSO only, 100% 113 µM cGMP; activation, % at 11.4 µM; actives 0.079% (n = 340,000); AID 504700;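 active means activation above a cutoff set at the mean over all compounds plus 3 SD, cut at about 18% in these data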;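 further: higher means more holoenzyme dissociation and a rise in polarization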
UCH37 confirm: confirmation of human UCH37 deubiquitinating enzyme inhibitors | shares compounds with UCH37 DUB inh | Proteasome-bound UCH37, Ub-AMC cleavage fluorescence | inhibition, % at 20 µM | actives 27% (n = 480);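 active means average inhibition over replicates above about 50%, so the earlier screening hit is confirmed, limit read from the data; inactive means the rest, counted as false positives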;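 further: based on cleavage rate fitted by regression over a 30 min kinetic read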
Numbers stand for hits; . = inactive; / = no result given. Only some compounds are listed: those with a hit (about 0.79% of all), similar ones and a draw of the others.

SMILES	Rin1 Abl inh	UCH37 DUB inh	PKA-R1A activ	PKA-R2B act	UCH37 confirm
C=CCN1C=CC(=C/C=C(/C#N)C(=O)OCC)C=C1	.	32	.	.	.
Cc1ccc(NC(=O)CSc2nnc(C3CCCCC3)n2N)cc1F	.	.	.	.	/
Cc1[nH][nH]c(=O)c1C(c1ccc(-c2cccc(C(=O)O)c2)o1)c1c(C)[nH][nH]c1=O	.	44	.	.	71
N#C/C(=C\c1ccc(N2CCOCC2)o1)C(=O)Nc1ccc(O)cc1	.	29	/	/	.
Cc1ccc(NS(=O)(=O)c2ccc(NC(=O)C3CC3)cc2)cc1C	.	.	.	.	/
CCCN1CCC(=NNc2ccc(S(=O)(=O)N3CCOCC3)cc2[N+](=O)[O-])CC1	.	44	.	.	.
O=C(CSCc1ccccc1)N1CCN(c2ccc(F)cc2)CC1	.	.	.	.	/
Cc1cccc2c1CC(C)(C)N=C2C1=C(O)CCCC1=O	.	.	.	.	/
CC(C)(C)c1ccc(-c2n[nH]c(=S)n2CC2CCCO2)cc1 (stereo not given)	.	.	.	.	/
Cc1cccc(C(=O)N2CCCCCC2)c1	.	.	.	.	.
CC1CCCCC1NC(=O)COC(=O)c1ccc([N+](=O)[O-])o1 (stereo not given)	.	30	.	.	.
CC1Cc2ccccc2N1C(=O)COC(=O)c1ccc([N+](=O)[O-])o1 (stereo not given)	.	26	.	.	.
C=CCOc1ccc(C=NNC(=O)C(=O)Nc2ccccn2)cc1OC	/	.	/	/	/
N#Cc1ccc(CSc2nnc(NC(=O)C3CC(=O)N(c4ccc5c(c4)OCCO5)C3)s2)cc1 (stereo not given)	.	.	.	.	/
Cc1c(/C(O)=C2\C(=O)C(=O)N(CCCN(C)C)C2c2cccs2)cnn1-c1ccccc1 (stereo not given)	.	35	.	.	.
COC(=O)c1ccc(Cc2ccc(C(=O)OC)o2)o1	.	.	.	.	/
O=C(Cn1cncn1)N/N=C/c1cccc2ccccc12	.	/	.	.	/
CC1CCCC(NC(=O)COC(=O)c2ccc([N+](=O)[O-])o2)C1C (stereo not given)	.	.	.	.	/
N#C/C(=C/c1ccc(N2CCOCC2)o1)C(=O)NC1CCCCC1	.	27	.	.	.
CC(c1ccccc1)n1c(CCCO)nc2ccccc21 (stereo not given)	.	.	.	.	/
O=C(COC(=O)c1ccc([N+](=O)[O-])o1)NC1CCCCC1	.	26	.	.	.
COC(=O)c1ccc(-c2ccc(C(c3c(C)[nH][nH]c3=O)c3c(C)[nH][nH]c3=O)o2)cc1	.	45	.	.	67
O=C(CSc1ccc2nnc(-c3ccccn3)n2n1)Nc1ccccc1C(F)(F)F	.	.	.	.	/
CCN(CC)c1ccc(/C=C(/C#N)C(=O)NC(C)C)o1	.	29	.	.	.
CNC(=S)N/N=C/c1ccc(-c2cccc(C(=O)O)c2)o1	.	/	.	.	/
SMILES	Rin1 Abl inh	UCH37 DUB inh	PKA-R1A activ	PKA-R2B act	UCH37 confirm
CC(C)NC(=O)/C(C#N)=C\c1ccc(N(C)C)o1	.	37	.	.	.
Cc1cccc(C)c1NC(=O)CCCN1CC(C)OC(C)C1 (stereo not given)	.	.	.	.	/
O=C(COC(=O)c1ccc([N+](=O)[O-])o1)NC1CCCC1	.	32	.	.	.
COc1ccc(NC(=O)/C(C#N)=C\c2ccc(N3CCOCC3)o2)cc1	.	27	.	.	.
CC1=NC(=O)C(N=Nc2ccccc2)N1c1ccccc1 (stereo not given)	.	.	.	.	/
O=C1Nc2c(Cl)cc(Cl)cc2C1=O	.	62	.	.	75
C=CCOc1ccc(C=NNc2ccc(S(=O)(=O)Nc3ccccc3C(=O)O)cc2[N+](=O)[O-])cc1OC	.	86	.	.	83
CC1=NN(c2ccccc2)C(=O)/C1=C\c1cn(CCC#N)nc1-c1ccc(Cl)cc1	.	.	.	.	/
CCn1nc(C(=O)NCCc2ccc3c(c2)OCCO3)c2ccccc2c1=O	.	.	.	.	/
O=C(O)c1ccccc1NS(=O)(=O)c1ccc(NN=Cc2cccc(O)c2O)c([N+](=O)[O-])c1	/	32	/	/	.
CCCC1NC(=O)c2cccnc2-n2c1nc1ccc(Br)cc1c2=O (stereo not given)	.	/	.	.	/
